Measured values from ChEMBL document CHEMBL4825712.
Active and inactive are the calls of the source. The rule behind the calls is not given here.

Legend:
Influenza A virus [1] = assay: Antiviral activity against Influenza A virus A/WSN/33(H1N1)-PB2-Nanoluc virus infected in human A549 cells assessed as decrease in Nano-luc pretreated for 2 hr followed viral infection incubated for 24 hrs by Nano-Glo luminescence assay; assay type: functional, organism-based; conditions: A/WSN/1933(H1N1)
Outline: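 A549 cells were treated with a range of compound concentrations for 2 h, then infected with WSN-PB2-Nanoluc (NanoLuc fused to PB2) at MOI 0.02 for 24 h. Cells were lysed in Renilla lysis buffer and luminescence read with Nano-Glo substrate on equal lysate volumes. IC50 was derived from the dose-response.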

A549 = assay: Cytotoxicity against human A549 cells by MTT assay; assay type: cell-based
Outline: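 MTT assay run according to the manufacturer's instructions, concurrently with NP immunostaining of infected A549 cultures.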

Influenza A virus [2] = assay: Antiviral activity against Influenza A virus A/WSN/33(H1N1) infected in human A549 cells assessed as viral replication measured after 24 hrs by immunofluorescence microscopy; assay type: functional, organism-based; conditions: A/WSN/1933(H1N1); for IC50: A549, 24 h; for IC90: A549, time 24 hrs
Outline: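 A549 cells were infected with A/WSN/33 at MOI 0.01 for 24 h, then fixed in 4% formaldehyde and permeabilized with 0.1% Triton X-100. They were immunostained for NP with an Alexa-488 secondary plus DAPI and imaged on an image cytometer. Percent infection = NP-positive cells divided by total cells.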

[3] = Selectivity index, ratio of CC50 for human A549 cells to IC50 for antiviral activity against Influenza A virus A/WSN/33(H1N1) infected in human A549 cells; assay type: toxicity, cell-based; conditions: read-out: Selectivity Index
Outline: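 Ratio of CC50 to IC50. IC50 came from A549 cells pretreated 2 h with compound, then infected 24 h with WSN-PB2-Nanoluc at MOI 0.02 and read by Nano-Glo luminescence. CC50 was measured by CellTiter-Glo.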

Influenza A virus [4] = assay: Antiviral activity against Influenza A virus A/California/07/2009 (HIN1) infected in human A549 cells assessed as reduction in infected cells up to 25 uM pretreated for 1 hr; assay type: functional, organism-based; conditions: A/California/07/2009(H1N1), dose microM <=25, time 1.0 hrs
Influenza A virus [5] = assay: Antiviral activity against Influenza A virus A/Wyoming/03/2003 (H3N2) infected in human A549 cells assessed as reduction in infected cells up to 25 uM pretreated for 1 hr; assay type: functional, organism-based; conditions: dose microM <=25, time 1.0 hrs
Influenza A virus [6] = assay: Antiviral activity against Influenza A virus A/WSN/33(H1N1) infected in human A549 cells assessed as reduction in M1 mRNA level by qRT-PCR analysis; assay type: functional, organism-based; conditions: A/WSN/1933(H1N1)
Outline: (§1)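 A549 cells were pretreated for 1 h with 0.5 or 1 μM compound or 0.1% DMSO. They were then infected with A/WSN/33 at MOI 2 for 8 h with compound still present. Total RNA was isolated, reverse transcribed and analysed by qPCR for viral HA, NS1, M1 and M2 mRNA. Three independent experiments; mean ± SD.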

Influenza A virus [7] = assay: Antiviral activity against Influenza A virus A/WSN/33(H1N1) infected in human A549 cells assessed as reduction in NS1 mRNA level by qRT-PCR analysis; assay type: functional, organism-based; conditions: A/WSN/1933(H1N1); outline: as §1
Influenza A virus [8] = assay: Antiviral activity against Influenza A virus A/WSN/33(H1N1) infected in human A549 cells assessed as reduction in HA mRNA level by qRT-PCR analysis; assay type: functional, organism-based; conditions: A/WSN/1933(H1N1); outline: as §1
Influenza A virus [9] = assay: Antiviral activity against Influenza A virus A/Panama/1999 (H3N2) infected in human A549 cells assessed as log reduction in viral titer at 25 uM by standard plaque assay; assay type: functional, organism-based
Outline: (§2)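 A549 cells were infected in the absence or presence of 25 μM compound. For A/WSN/1933 the MOI was 0.01 and infection ran 24 h. For A/Panama/1999 the MOI was 0.1 and infection ran 48 h. Viral titers were determined by standard plaque assay.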

Influenza A virus [10] = assay: Antiviral activity against Influenza A virus A/WSN/33(H1N1) infected in human A549 cells assessed as reduction in M mRNA level at 1 uM pretreated 1 hr before viral infection by smRNA FISH followed by fluorescence microscopy; assay type: functional, organism-based; conditions: A/WSN/1933(H1N1)
Outline: (§3)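 A549 cells received 1 μM compound either 1 h before infection or 1 h after infection. Infection was with WSN at MOI 2 for 8 h. Viral M mRNA was detected by smRNA-FISH and fluorescence microscopy.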

Influenza A virus [11] = assay: Antiviral activity against Influenza A virus A/WSN/33(H1N1) infected in human A549 cells assessed as reduction in NP protein level at 1 uM treated 1 hr after viral infection by Western blot analysis; assay type: functional, organism-based; conditions: A/WSN/1933(H1N1)
Outline: (§4)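 A549 cells received 1 μM compound 1 h before infection, or 1 h or 2 h after infection. Infection was with WSN at MOI 2 for 8 h. Lysates were analysed by western blot for viral proteins.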

Influenza A virus [12] = assay: Antiviral activity against Influenza A virus A/Vietnam/2506/2004 (H5N1) infected in human A549 cells assessed as log reduction in viral titer at 25 uM by standard plaque assay; assay type: functional, organism-based
Influenza A virus [13] = assay: Antiviral activity against Influenza A virus A/WSN/33(H1N1) infected in human A549 cells assessed as reduction in NS mRNA level by smRNA FISH followed by fluorescence microscopy; assay type: functional, organism-based; conditions: A/WSN/1933(H1N1)
Outline: (§5)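 A549 cells on gelatin-coated coverslips were infected with WSN at MOI 2 for 8 h. Cells were fixed in 4% PFA, held in 70% ethanol for 12 h at 4 °C, and hybridized with M, HA or NS smRNA-FISH probes at 37 °C for 4 h. After a formamide/SSC wash, nuclei were stained with Hoechst and imaged by fluorescence microscopy.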

Influenza A virus [14] = assay: Antiviral activity against Influenza A virus A/WSN/33(H1N1) infected in human A549 cells assessed as reduction in HA level at 1 uM pretreated for 8 hrs measured by Western blot analysis; assay type: functional, organism-based; conditions: A/WSN/1933(H1N1)
Outline: (§6)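 A549 cells were pretreated with 1 μM compound or 0.1% DMSO, then infected with A/WSN/33 at MOI 2 for 8 h. Lysates were analysed by western blot for viral proteins, with β-actin as loading control. Three independent experiments.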

Influenza A virus [15] = assay: Antiviral activity against Influenza A virus A/WSN/33(H1N1) infected in human A549 cells assessed as reduction in HA mRNA level by smRNA FISH followed by fluorescence microscopy; assay type: functional, organism-based; conditions: A/WSN/1933(H1N1); outline: as §5
Influenza A virus [16] = assay: Antiviral activity against Influenza A virus A/WSN/33(H1N1) infected in human A549 cells assessed as reduction in M2 mRNA level by qRT-PCR analysis; assay type: functional, organism-based; conditions: A/WSN/1933(H1N1); outline: as §1
Influenza A virus [17] = assay: Antiviral activity against Influenza A virus A/WSN/33(H1N1) infected in human A549 cells assessed as reduction in M1 level at 1 uM pretreated for 8 hrs measured by Western blot analysis; assay type: functional, organism-based; conditions: A/WSN/1933(H1N1); outline: as §6
[18] = target: Hemagglutinin (Influenza A virus (A/Puerto Rico/8/1934(H1N1))) (UniProt P03452); assay: Inhibition of Influenza A virus A/WSN/33(H1N1) hemagglutinin assessed as inhibition of HA-mediated chicken erythrocytes membrane fusion at 0.08 to 5 uM incubated for 30 mins pH 5 by hemolysis inhibition assay; conditions: Influenza A virus (A/WSN/1933(H1N1)), dose 0.08-5 µM
Outline: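 Chicken erythrocyte suspension was incubated on ice with WSN, with or without compound at a range of concentrations. The mixture was acidified to pH 5 and incubated at 37 °C for 30 min. NADH released by lysis was read at 340 as the fusion measure. Data are % of DMSO control; means of triplicates ± SD.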

Influenza A virus [19] = assay: Antiviral activity against Influenza A virus A/WSN/33(H1N1) infected in human A549 cells assessed as reduction in poly(A) RNA/GAPDH mRNA level at 1 uM by smRNA FISH followed by fluorescence microscopy; assay type: functional, organism-based; conditions: A/WSN/1933(H1N1)
Influenza A virus [20] = assay: Antiviral activity against Influenza A virus A/WSN/33(H1N1) infected in human A549 cells assessed as reduction in M mRNA level by smRNA FISH followed by fluorescence microscopy; assay type: functional, organism-based; conditions: A/WSN/1933(H1N1); outline: as §5
Influenza A virus [21] = assay: Antiviral activity against Influenza A virus A/WSN/33(H1N1) infected in human A549 cells assessed as reduction in M1 protein level at 1 uM treated 1 hr after viral infection by Western blot analysis; assay type: functional, organism-based; conditions: A/WSN/1933(H1N1); outline: as §4
Influenza A virus [22] = assay: Antiviral activity against Influenza A virus A/WSN/33(H1N1) infected in human Primary bronchial epithelial cells assessed as reduction in M1 mRNA level at 1 uM by qRT-PCR analysis; assay type: functional, organism-based; conditions: A/WSN/1933(H1N1), Primary bronchial epithelial cell
Influenza A virus [23] = assay: Antiviral activity against Influenza A virus A/WSN/33(H1N1) infected in human A549 cells assessed as reduction in M mRNA level at 1 uM treated 1 hr after viral infection by smRNA FISH followed by fluorescence microscopy; assay type: functional, organism-based; conditions: A/WSN/1933(H1N1); outline: as §3
Influenza A virus [24] = assay: Antiviral activity against Influenza A virus A/WSN/33(H1N1)-PB2-Nanoluc virus infected in human HCT-116 cells assessed as decrease in Nano-luc at 1 uM pretreated for 1 hr followed viral infection incubated for 24 hrs by Nano-Glo luminescence assay; assay type: functional, organism-based; conditions: A/WSN/1933(H1N1)
Influenza A virus [25] = assay: Antiviral activity against Influenza A virus wild-type A/WSN/1933 (H1N1) infected in human A549 cells assessed as log reduction in viral titer at 25 uM by standard plaque assay; assay type: functional, organism-based; outline: as §2
Influenza A virus [26] = assay: Antiviral activity against Influenza A virus A/WSN/33(H1N1) infected in human A549 cells assessed as reduction in NP level at 1 uM pretreated for 8 hrs measured by Western blot analysis; assay type: functional, organism-based; conditions: A/WSN/1933(H1N1); outline: as §6

Chain of Hemagglutinin (Influenza A virus (A/Puerto Rico/8/1934(H1N1))) (P03452 whole entry, the tested form may be a part): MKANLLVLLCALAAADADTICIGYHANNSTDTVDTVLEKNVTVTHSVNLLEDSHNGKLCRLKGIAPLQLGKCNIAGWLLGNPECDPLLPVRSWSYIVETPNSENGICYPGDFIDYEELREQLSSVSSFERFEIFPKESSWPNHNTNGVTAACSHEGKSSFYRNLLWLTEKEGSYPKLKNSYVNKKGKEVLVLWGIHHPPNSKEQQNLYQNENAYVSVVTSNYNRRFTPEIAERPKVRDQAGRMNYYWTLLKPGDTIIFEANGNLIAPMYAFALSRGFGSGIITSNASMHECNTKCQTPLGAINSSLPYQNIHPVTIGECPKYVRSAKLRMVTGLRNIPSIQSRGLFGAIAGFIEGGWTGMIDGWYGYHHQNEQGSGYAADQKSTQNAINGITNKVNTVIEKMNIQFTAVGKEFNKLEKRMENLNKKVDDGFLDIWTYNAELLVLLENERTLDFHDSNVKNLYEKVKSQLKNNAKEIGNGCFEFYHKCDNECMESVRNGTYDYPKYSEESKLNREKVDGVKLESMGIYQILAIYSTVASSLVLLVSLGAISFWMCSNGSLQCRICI

O=S(=O)(c1cc(Cl)ccc1Cl)N1CCc2cc(Cl)ccc21
IC50 (Influenza A virus [1]): > 5 µM | CC10 (A549): > 5 µM

C#CCCC1(CCOC(=O)Cc2ccc(N(CC)S(=O)(=O)c3cc(Cl)ccc3Cl)cc2)N=N1
IC50 (Influenza A virus [1]): > 5 µM | CC10 (A549): > 25 µM

O=S(=O)(c1cc(Cl)ccc1Cl)N1CCCc2cc(Cl)ccc21
IC50 (Influenza A virus [1]): > 5 µM | CC10 (A549): > 5 µM

CCN(c1ccc(F)cc1F)S(=O)(=O)c1cc(Cl)ccc1Cl
IC50 (Influenza A virus [2]): 0.052 µM | IC90 (Influenza A virus [2]): 0.9 µM | selectivity ratio [3]: > 96 | Activity (Influenza A virus [4]): Active | Activity (Influenza A virus [5]): inactive | CC10 (A549): > 5 µM | CC50 (A549): > 5 µM

C#CCN(c1cccc(N=[N+]=[N-])c1)S(=O)(=O)c1cc(Cl)ccc1Cl
IC50 (Influenza A virus [1]): 136 µM | CC10 (A549): > 25 µM

CCN(c1ccc(Cl)cc1C)S(=O)(=O)c1cc(Cl)ccc1Cl
IC50 (Influenza A virus [2]): 0.034 µM | IC90 (Influenza A virus [2]): 0.5 µM | selectivity ratio [3]: > 147 | Activity (Influenza A virus [4]): Active | Activity (Influenza A virus [5]): Active | CC10 (A549): > 5 µM | CC50 (A549): > 5 µM

CCN(C(=O)c1cc(Cl)ccc1Cl)c1ccc(Cl)cc1C
IC50 (Influenza A virus [1]): > 5 µM | CC10 (A549): > 5 µM

CCN(c1ccccc1C)S(=O)(=O)c1cc(Cl)ccc1Cl
Activity (Influenza A virus [6]): Active | Activity (Influenza A virus [7]): Active | Activity (Influenza A virus [8]): Active | Activity (Influenza A virus [9]): Active | IC50 (Influenza A virus [2]): 0.04 µM | IC90 (Influenza A virus [2]): 1.2 µM | Activity (Influenza A virus [10]): Active | Activity (Influenza A virus [11]): Active | Activity (Influenza A virus [12]): Active | Activity (Influenza A virus [13]): Active | Activity (Influenza A virus [14]): Active | selectivity ratio [3]: > 625 | Activity (Influenza A virus [15]): Active | Activity (Influenza A virus [16]): Active | Activity (Influenza A virus [17]): Active | Activity [18]: Active | Activity (Influenza A virus [19]): inactive | Activity (Influenza A virus [20]): Active | Activity (Influenza A virus [21]): Active | Activity (Influenza A virus [22]): Active | Activity (Influenza A virus [4]): Active | Activity (Influenza A virus [23]): Active | IC50 (Influenza A virus [24]): 16.8 µM | Activity (Influenza A virus [25]): Active | Activity (Influenza A virus [5]): inactive | Activity (Influenza A virus [26]): Active | CC10 (A549): > 25 µM | CC50 (A549): > 25 µM

C#CCCC1(CCN(c2ccc(Cl)cc2C)S(=O)(=O)c2cc(Cl)ccc2Cl)N=N1
IC50 (Influenza A virus [1]): > 5 µM | CC10 (A549): > 25 µM
